Assay outcomes: PubChem BioAssay, Broad Institute
Shown is part of a subset that was picked to be rich in hits.
IDH1 R132H inh – inhibitors of human IDH1 R132H. O75874. IDH1 R132H reductase, diaphorase/resazurin fluorescence, 60 min. inhibition, % at 10 µM. 70,000 tested, 0.18% active. AID 624101; in the data active = inhibition above about 34%;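 note: 0% = DMSO and 100% = no enzyme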
GASC1 inh – blocks human GASC-1 (KDM4C) demethylase activity | 96,000 tested, 0.15% active | GST-KDM4C 2-372, H3K9me3 peptide, LANCE TR-FRET | inhibition, % at 12.5 µM | Q9H3R0;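 active = mean replicate inhibition above about 25%, with at least 55% of replicates also reaching it, limit read from the data, passing the limit was not always enough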
Target sequence (Q9H3R0 2-372 limits assumed): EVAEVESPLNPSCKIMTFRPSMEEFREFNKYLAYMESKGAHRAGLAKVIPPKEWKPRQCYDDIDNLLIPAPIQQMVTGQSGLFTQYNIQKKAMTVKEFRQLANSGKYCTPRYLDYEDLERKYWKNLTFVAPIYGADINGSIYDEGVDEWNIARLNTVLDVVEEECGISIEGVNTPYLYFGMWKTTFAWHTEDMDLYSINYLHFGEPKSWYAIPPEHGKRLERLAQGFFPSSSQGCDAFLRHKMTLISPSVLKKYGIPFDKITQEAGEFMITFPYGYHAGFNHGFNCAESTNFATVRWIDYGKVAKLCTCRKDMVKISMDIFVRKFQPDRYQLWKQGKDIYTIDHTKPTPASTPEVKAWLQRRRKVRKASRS
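System: N-terminal GST-fused human GASC-1 (KDM4C) fragment, residues 2-372 / Amount: 10 nM GST-KDM4C in enzyme reaction / Also added: H3K9me3 peptide with Fe(II)/2OG / Times: 30 min demethylation and 1 h detection at room temperature / Signal: LANCE TR-FRET / Read-out basis: Fall in 671/618 emission ratio as inhibition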
T cruzi growth-1 – T. cruzi proliferation inhibition; T. cruzi beta-gal in NIH3T3, GalScreen luminescence, 90 h; inhibition, % at 8.34 µM; 77,000 tested, 5.9% active;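 active = mean inhibition above about 93%, with at least 55% of replicates each passing it, limit read from the data, passing the limit was not always enough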
T cruzi growth-2 – blocks T. cruzi growth in NIH3T3 host cells; shares compounds with T cruzi growth-1; T. cruzi beta-gal in NIH3T3, GalScreen luminescence, 90 h; inhibition, % at 8.35 µM; 5,600 tested, 72% active; AID 651739;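 active = mean replicate inhibition above about 95% and at least 55% of replicates individually reaching it, limit read from the data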
T cruzi growth-3 – inhibitors of T. cruzi proliferation; T. cruzi beta-gal in NIH3T3, GalScreen luminescence, 90 h; 5,600 tested, 21% active; inhibition, % at 2.09 µM; AID 651740; shares compounds with T cruzi growth-1;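 active = mean inhibition above about 95%, with at least 55% of replicates also reaching it, limit read from the data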;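 note: plate controls were neutral control median for no effect and positive control median for full effect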
NIH3T3 tox – cytotoxicity in mouse NIH/3T3 fibroblasts. shares compounds with T cruzi growth-1. NIH/3T3 viability, CellTiter-Glo ATP luminescence, 90 h. cytotoxicity (signal decrease), % at 8.35 µM. 5,600 tested, 14% active;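 active = mean signal decrease across replicates above about 35% based on untreated-well scatter, with enough replicates individually passing, limit read from the data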;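 note: 0% = median of neutral control wells and 100% = median of positive control wells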
NIH3T3 tox 2 – NIH/3T3 (mouse) viability loss; inhibition, % at 24.9 µM; AID 651744; shares compounds with T cruzi growth-1; NIH/3T3 viability, CellTiter-Glo ATP luminescence, 90 h; 5,600 tested, 56% active;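 active = mean loss of cell viability signal at or above a set limit, and enough replicates individually reaching it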;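 note: 0% = median of neutral control wells and 100% = median of positive control wells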
The depositor's hits bear a star; ? = inconclusive; . = no result given.

SMILES	IDH1 R132H inh	GASC1 inh	T cruzi growth-1	T cruzi growth-2	T cruzi growth-3	NIH3T3 tox	NIH3T3 tox 2
C[C@@H]1CN([C@@H](C)CO)C(=O)c2cccc(NS(=O)(=O)c3ccc(Cl)cc3)c2O[C@H]1CN(C)Cc1ccc(C(=O)Nc2ccccc2N)cc1	.	1	.	.	.	.	.
O=C(C[C@H]1CC[C@H](NC(=O)Cc2ccccn2)[C@H](CO)O1)NCCCN1CCOCC1	0	1	.	.	.	.	.
C[C@H](NC(=O)C[C@H]1C[C@H]2c3cc(NC(=O)Nc4ccc(C(F)(F)F)cc4)ccc3O[C@H]2[C@@H](CO)O1)c1ccccc1	1	-1	?	77	41	8	-2
CCC(=O)N1CCCCN2[C@H](CO)[C@@H](c3ccc(C#Cc4ccccc4F)cc3)[C@H]2C1	.	0	112*	102*	47	34	104*
C[C@@H]1CCCCO[C@@H](CN(C)Cc2ccc3c(c2)OCO3)[C@H](C)CN([C@@H](C)CO)C(=O)c2cc(NC(=O)Nc3ccc(C(F)(F)F)cc3)ccc2O1	.	0	?	99*	111*	31	53*
COc1ccccc1CNC(=O)C[C@H]1CC[C@@H]2[C@H](COC[C@@H](O)CN2Cc2cccc(-c3ccncc3)c2)O1	.	1	?	96*	93	29	59*
C[C@@H]1CCCCO[C@@H](CN(C)Cc2ccncc2)[C@@H](C)CN([C@H](C)CO)C(=O)c2cc(NC(=O)C3CCCCC3)ccc2O1	12	1	26	.	.	.	.
C[C@H](CO)N1C[C@H](C)[C@@H](CN(C)S(C)(=O)=O)Oc2cc(C#CC3CCCC3)ccc2S1(=O)=O	-3	3	123*	102*	36	20	66*
C[C@H]1CCCCO[C@@H](CN(C)S(=O)(=O)c2ccccc2)[C@@H](C)CN([C@@H](C)CO)C(=O)c2cc(NC(=O)c3ccccc3)ccc2O1	2	-2	24	.	.	.	.
COC(=O)C[C@H]1CC[C@@H]2[C@@H](COc3ccc(NC(=O)c4cc(C)on4)cc3C(=O)N2C)O1	.	1	27	.	.	.	.
COc1ccc(S(=O)(=O)N(C)C[C@@H]2Oc3ccc(NC(=O)Cn4cnnn4)cc3CC(=O)N([C@@H](C)CO)C[C@@H]2C)cc1	0	0	-13	.	.	.	.
CCCNC(=O)N1[C@@H](C#N)[C@@H](c2ccc(-c3cccc(OC)c3)cc2)[C@@H]1CO	.	-4	98*	99*	39	16	51*
COc1ccc(NC(=O)N(C)C[C@@H]2OCCCC[C@@H](C)Oc3ccc(NC(=O)c4ccncc4)cc3C(=O)N([C@@H](C)CO)C[C@H]2C)cc1	13	1	46	.	.	.	.
COc1ccc(S(=O)(=O)N(C)C[C@H]2Oc3cc(C#CC4CCCCC4)ccc3S(=O)(=O)N([C@@H](C)CO)C[C@H]2C)cc1	.	-1	80	.	.	.	.
O=C(C[C@H]1CC[C@@H]2[C@H](COC[C@H](O)CN2S(=O)(=O)c2ccc(Cl)cc2)O1)NCc1ccc(Cl)c(Cl)c1	.	-1	74	.	.	.	.
Cc1cccc(-c2ccc([C@@H]3[C@@H](CO)N4CCCCN(C(=O)c5ccc6c(c5)OCO6)C[C@@H]34)cc2)c1	.	0	55	.	.	.	.
C[C@@H]1CN([C@@H](C)CO)C(=O)c2cc(NS(=O)(=O)c3ccccc3)ccc2O[C@@H]1CN(C)S(=O)(=O)c1ccc(Cl)cc1	0	-1	65	.	.	.	.
C[C@@H]1CN([C@H](C)CO)C(=O)c2cc(NC(=O)Cc3ccccc3)ccc2O[C@@H]1CN(C)Cc1ccc(-c2ccccc2)cc1	1	-2	114*	113*	83	19	78*
C[C@H]1CN([C@@H](C)CO)C(=O)Cc2cc(NS(=O)(=O)c3ccc(F)cc3)ccc2O[C@H]1CN(C)CC1CC1	0	-1	.	.	.	.	.
